CDK5 p35 inh: blocks human CDK5/p35 kinase activity | hit rate 0.01% among 330,000 | inhibition, % at 10 µM | Recombinant CDK5/p35, ADP-Glo luminescence, 60 min | Q00535+Q15078;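 active means highest replicate inhibition of at least 50% and at least 75% of replicates reaching 50%; inconclusive means only one of the two criteria met; inactive means both criteria failed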
Target sequence (Q00535 whole entry, looked up): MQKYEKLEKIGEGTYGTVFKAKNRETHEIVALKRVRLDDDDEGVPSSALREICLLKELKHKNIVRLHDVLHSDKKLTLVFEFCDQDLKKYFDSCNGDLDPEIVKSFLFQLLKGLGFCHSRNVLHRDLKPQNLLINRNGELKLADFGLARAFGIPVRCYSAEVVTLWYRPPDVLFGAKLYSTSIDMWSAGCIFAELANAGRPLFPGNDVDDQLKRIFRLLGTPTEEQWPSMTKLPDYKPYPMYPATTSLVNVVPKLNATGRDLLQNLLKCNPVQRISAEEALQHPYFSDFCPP
Target sequence (Q15078 whole entry, looked up): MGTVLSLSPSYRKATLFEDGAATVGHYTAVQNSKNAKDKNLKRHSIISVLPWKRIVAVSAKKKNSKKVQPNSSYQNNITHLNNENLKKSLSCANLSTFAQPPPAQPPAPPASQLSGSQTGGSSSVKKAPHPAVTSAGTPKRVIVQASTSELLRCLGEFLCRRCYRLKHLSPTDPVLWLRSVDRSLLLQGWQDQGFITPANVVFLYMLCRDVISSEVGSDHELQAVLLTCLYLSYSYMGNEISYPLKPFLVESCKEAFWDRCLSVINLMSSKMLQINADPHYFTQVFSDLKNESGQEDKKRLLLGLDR
dFosB activator: mouse delta FosB homodimer activation; P13346; purified delta FosB, TAMRA-CDK5 oligo fluorescence polarization; percent of positive-control signal above neutral wells; activation, % at 25 µM; hit rate 0.99% among 340,000; AID 493131;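 active means mean activation above about 17%, with every replicate also reaching it, limit read from the data, passing the limit was not always enough; inconclusive means only one of the two conditions met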
PAX8 reporter: lowers PAX8-driven luciferase in RMG-I cells. hit rate 1.2% among 360,000. RMG-I TPO-luciferase reporter, SteadyGlo, 24 h. inhibition, % at 12.6 µM;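 active means mean replicate inhibition at least 60% with every replicate also reaching 60%; inconclusive means only one of the two criteria is met; inactive means mean below 60% and not all replicates reaching 60%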;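 further: luciferase light reporting Pax8 driven TPO promoter activity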
HIV Env fusion: blocks HIV Env-driven cell-cell fusion; HeLa-JRFL Env/CEM21 cell fusion, luciferase; AID 651610; inhibition, % at 12.3 µM; hit rate 1.1% among 360,000;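 active means mean replicate inhibition score of at least 50 and every replicate individually at or above 50; inconclusive means only one of the two criteria met; inactive means mean below 50 and not all replicates reaching 50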
Cneo AK release: Cryptococcus neoformans lysis via adenylate kinase release | C. neoformans lysis, adenylate kinase release luminescence, 4 h; normalised: neutral wells 0, clomiphene wells 100 | lysis activity, % at 15 µM | hit rate 0.2% among 360,000;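 active means mean lysis activity across replicates of at least 80%, whatever share of replicates individually reach that level; inactive means mean lysis activity below 80%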
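Material: C. neoformans cells; Schedule: 4 h static compound exposure, 37 °C, read 1 h post-reagent; Measured by: adenylate kinase release luminescence; Read-out: signal increase indicating cell lysis; Controls: Clomiphene as positive lysis control.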
INS-1E GSIS act: primary screen for activators of insulin secretion dependent on glucose, INS-1E cells, GLuc reporter luminescence | INS-1E GLuc reporter insulin secretion, 2-3 h | activation, % at 16.6 µM | hit rate 0.61% among 370,000;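 active means lowest replicate activation of at least 40%, so every replicate reaches that level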
Hits are given with their value; i = inactive; ? = inconclusive; nt = no result shown; ! = not active in a repeat; [ ] = remark or other dose. An excerpt weighted towards active compounds, which were near 2.9% of everything screened.

SMILES | CDK5 p35 inh | dFosB activator | PAX8 reporter | HIV Env fusion | Cneo AK release | INS-1E GSIS act
Cc1ccc2c(=O)cc(C(=O)NCCc3ccc(S(N)(=O)=O)cc3)oc2c1 | i | i | nt | nt | i | nt
C[C@@H]1CN([C@H](C)CO)C(=O)c2cccc(NC(=O)Nc3ccc(C(F)(F)F)cc3)c2O[C@H]1CN(C)C(=O)Nc1cccc2ccccc12 | nt | nt | nt | 78[16.7 µM] | i | i
CC1(C)C2([N+](=O)[O-])CN3CC1([N+](=O)[O-])CN(C2)C3c1ccccc1 (stereo not given) | i | i | nt | i | nt | 56
CCCCCCCOC(=O)C[N+](C)(C)CCOC1CC2CCC1(C)C2(C)C (stereo not given) | i | i | i | 75 | nt | 433
COc1ccc(CC(=O)OCN2C(=O)c3ccccc3C2=O)cc1OC | i | i | nt | i | i | 62
CN1CCc2ccccc2Cc2[nH]c3ccccc3c2CC1 | i | i | i | 70.9 | i | nt
O=C(NCC[C@@H]1CC[C@H](NS(=O)(=O)c2ccccc2F)[C@H](CO)O1)c1ccc(F)cc1 | nt | nt | i | i | i | i
O=C(C1CCN(S(=O)(=O)c2cccnc2)CC1)N1CCN(c2ccccc2Cl)CC1 | i | i | nt | nt | i | nt
CC(=O)N1CCN(C(=O)COC(=O)c2ccc(S(C)(=O)=O)cc2)CC1 | i | i | nt | i | i | 67
C[C@@H]1CN([C@@H](C)CO)C(=O)c2cc(NS(=O)(=O)c3ccccc3)ccc2O[C@H]1CN(C)Cc1ccc2c(c1)OCO2 | nt | nt | i | i | i | i
Oc1ccccc1Nc1nc(NCc2ccco2)c2ccccc2n1 | i | ? | i | i | nt | i
COc1ccc(S(=O)(=O)N2CCC(C(N)=O)(N3CCCCC3)CC2)cc1OC | i | i | i | i | i | 71
Cc1cc(C)cc(N(C(=O)c2cc3ccccc3oc2=O)C2C=CS(=O)(=O)C2)c1 (stereo not given) | i | i | i | i | nt | i
C[C@@H]1CN([C@H](C)CO)C(=O)c2cc(NC(=O)Cc3ccccc3)ccc2O[C@H]1CN(C)C(=O)NC1CCCCC1 | nt | nt | i | i | i | i
Cc1csc(NC(=O)Cc2c(F)cccc2Cl)n1 | i | i | i | i | i | i
N#CCSc1nc2ccccc2c(=O)n1CC1CCCC1 | i | i | i | i | i | 44
Cc1cc(OCC(=O)Nc2ccncc2)cc(C)c1Br | i | i | i | 46 | i | nt
CC(C)[C@H](NC(=O)c1ccco1)C(=O)NC12CC3CC(CC(C3)C1)C2 | i | i | i | 57.6 | nt | i
Fc1ccc(-n2cc(-c3ccccc3)c3c(N4CCOCC4)ncnc32)cc1 | i | i | i | i | nt | i
CCCC1C(=O)Nc2ccccc2N1C(=O)c1ccc(C(C)(C)C)cc1 (stereo not given) | i | i | i | 62 | i | i
CC1CCN(S(=O)(=O)c2ccc(Oc3ccc([N+](=O)[O-])cc3)cc2)CC1 | i | i | nt | 72 | nt | i
Cc1ccc(S(=O)(=O)N(C)C[C@@H]2Oc3cc(C#Cc4ccncc4)ccc3S(=O)(=O)N([C@@H](C)CO)C[C@@H]2C)cc1 | nt | nt | i | nt | i | i
COc1ccccc1NC(=O)N[C@@H]1C=C[C@H](CC(=O)N[C@H](C)c2ccccc2)O[C@H]1CO | nt | nt | i | 95.5[16.7 µM] | i | i
O=C(c1ccc(F)cc1)N1CC(=O)N2[C@@H](CO)[C@H](c3ccc(C#CC4CC4)cc3)[C@@H]2C1 | nt | nt | i | nt | nt | i
COc1ccc(S(=O)(=O)N(C)C[C@H]2Oc3cc(-c4ccccc4OC)ccc3S(=O)(=O)N([C@H](C)CO)C[C@@H]2C)cc1 | nt | nt | i | i | i | i
O=C(O)c1cc([N+](=O)[O-])ccc1N1CCCCC1 | i | i | i | i | nt | i
CCC(=O)N1C[C@@H](C)[C@H](OC)CN(C)C(=O)c2ccc(NC(=O)c3cnccn3)cc2OC[C@@H]1C | nt | nt | i | nt | i | i
C[C@@H]1CN([C@@H](C)CO)S(=O)(=O)c2ccc(/C=C/c3ccccc3)cc2O[C@@H]1CN(C)Cc1cncnc1 | nt | nt | i | i | i | i
